From publication PMC9326885 (Journal of Food and Drug Analysis, 2017)
Counter-ions that a name gives are not always drawn. Marks after values point to notes of the source that are not given here. One block for each compound: values may come before it.

Legend:
[1] = Effect of oral indican on the pharmacokinetics of oral MTX in rats; assay type: in vivo, rat; settings: mean ± S.E., n = 5; for MRT: male, Sprague-Dawley, rat, serum, po, the mean residence time
Summary of the method: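 Male Sprague–Dawley rats (330–400 g), fasted 12 h, were given oral MTX 5.0 mg/kg alone or with oral indican 20.0 or 40.0 mg/kg in a parallel design. Serum MTX was measured by fluorescence polarization immunoassay (calibrated 0–1.0 μmol/L, LLOQ 0.01 μmol/L). Noncompartmental analysis: Cmax observed, AUC by trapezoidal rule to last point. Groups compared by one-way ANOVA with Scheffe's test.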

[2] = by OATs- and MRPs-mediated transports; cited from earlier work
[3] = Effect of intravenous IS on the elimination of intravenous PSP in rats; assay type: in vivo, rat; settings: for AUC(0-t) / clearance / MRT: male, Sprague-Dawley, rat, serum, iv, 5 mg/kg, mean ± S.E., n = 6; for AUC(0-t): AUC0-1440, area under concentration-time curve to 1440 min; for clearance: Cl, the clearance; for MRT: the mean residence time
Summary of the method: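 Male Sprague–Dawley rats (370–420 g), fasted 12 h, received IV PSP 5.0 mg/kg with or without IV IS 10.0 mg/kg in a crossover design with a 1-week washout. Blood was drawn at 30–1440 min and serum was deproteinized with methanol and basified with NaOH. Absorbance was read at 560 nm (calibration 0.39–12.5 μg/mL). Noncompartmental analysis; paired t-test.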

[4] = intravenous bolus of PSP 5.0 mg/kg alone
[5] = intravenous bolus of PSP 5.0 mg/kg with intravenous bolus of IS 10.0 mg/kg

MRT ([1]; 5 mg/kg, oral MTX 5.0 mg/kg alone): 5.26 h
MRT ([1]; oral MTX 5.0 mg/kg coadministered with indican 20.0 mg/kg): 17 h
MRT ([1]; oral MTX 5.0 mg/kg coadministered with indican 40.0 mg/kg): 16 h
AUC0-2880, area under concentration-time curve to 2880 min ([1]; oral MTX 5.0 mg/kg alone): 63.6 ± 6.9^a μmole•min/L
SMILES: CN(Cc1cnc2nc(N)nc(N)c2n1)c1ccc(C(=O)N[C@@H](CCC(=O)O)C(=O)O)cc1 [MTX, Methotrexate]
Fraction of MTX excreted via urine [2]: More than 80%

Effect on the elimination of PSP (serum profiles) ([3]; intravenous IS 10.0 mg/kg with intravenous PSP 5.0 mg/kg): inhibited
SMILES: O=S(=O)(O)Oc1c[nH]c2ccccc12 [IS, indoxyl sulfate]

AUC(0-t) [3, 4]: 21300 ng·h/mL
AUC(0-t) [3, 5]: 64700 ng·h/mL
clearance [3, 4]: 3.1 ± 0.4 mL/min/kg
clearance [3, 5]: 1 ± 0.3 mL/min/kg
MRT [3, 4]: 6.67 h
MRT [3, 5]: 9.54 h
SMILES: O=S1(=O)OC(c2ccc(O)cc2)(c2ccc(O)cc2)c2ccccc21 [PSP, phenolsulfonphthalein]
